Results from ChEMBL document CHEMBL2417357, “Synthesis and antiprotozoal activities of benzyl phenyl ether diamidine derivatives” (Eur J Med Chem, 2013).
The source made the active and inactive calls. The rule behind the calls is not given here.

Experiments:
[1] = system: Trypanosoma brucei rhodesiense; assay: Antitrypanosomal activity against Trypanosoma brucei rhodesiense STIB900 infected in NMRI mouse assessed as cured animal at 25 mg/kg, po administered for 4 days; format: functional, organism-based; set-up: dose 25 mg/kg
How it was run: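 Acute model in female NMRI mice infected with T. b. rhodesiense STIB900. Single daily doses given for four days, intraperitoneally or orally. Mice surviving 60 days post-infection without parasitaemia relapse counted as cured; result reported as cured/infected out of 4 mice per group, with mean survival in days.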

[2] = Selectivity index, ratio of IC50 for rat L6 cells to IC50 for chloroquine-resistant Plasmodium falciparum K1; format: toxicity, cell-based; conditions: read-out: Ratio IC50
How it was run: (§1)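 SI = IC50 in rat L6 myoblasts / IC50 against the parasite (T. b. rhodesiense STIB900 or P. falciparum K1). Each IC50 is the average of duplicate determinations.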

[3] = system: Trypanosoma brucei rhodesiense; assay: Antitrypanosomal activity against Trypanosoma brucei rhodesiense STIB900 infected in NMRI mouse assessed as mean survival days at 25 mg/kg, po administered for 4 days; format: functional
How it was run: (§2)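 Female NMRI mice, acute infection model with T. b. rhodesiense STIB900. Compound given as a single daily dose for four days, intraperitoneally or orally. Cure means survival to 60 days post-infection without parasitaemia relapse. Mean survival recorded in days.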

[4] = Selectivity index, ratio of IC50 for rat L6 cells to IC50 for amastigotes of Leishmania donovani; format: toxicity, cell-based; conditions: read-out: Ratio IC50
How it was run: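 SI = IC50 in rat L6 myoblasts / IC50 against L. donovani MHOM/SD/62/IS-CL2D axenic amastigotes. The amastigote IC50 is the average of at least two determinations; the L6 IC50 is the average of duplicates.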

[5] = Selectivity index, ratio of IC50 for rat L6 cells to IC50 for Trypanosoma brucei rhodesiense STIB900; format: toxicity, cell-based; conditions: read-out: Ratio IC50; how it was run: as §1
[6] = system: L6; assay: Cytotoxicity against rat L6 cells after 72 hrs by Alamar blue assay; format: cell-based; conditions: L6, 72 h
How it was run: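 Rat L6 myoblast cells; cytotoxic IC50 taken as the average of duplicate determinations.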

[7] = system: Plasmodium falciparum; assay: Antiplasmodial activity against chloroquine-resistant Plasmodium falciparum K1; format: functional, organism-based
How it was run: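 Chloroquine-resistant K1 strain tested in vitro. IC50 is the average of duplicate determinations.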

[8] = system: Trypanosoma brucei rhodesiense; assay: Antitrypanosomal activity against Trypanosoma brucei rhodesiense STIB900 after 72 hrs by Alamar blue assay; format: functional, organism-based; conditions: STIB900, 72 h
[9] = system: Leishmania donovani; assay: Antileishmanial activity against amastigotes of Leishmania donovani MHOM/SD/62/IS-CL2D; format: functional, organism-based
How it was run: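 Axenic amastigotes of L. donovani MHOM/SD/62/IS-CL2D; IC50 taken as the average of at least two determinations.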

[10] = system: Trypanosoma brucei rhodesiense; assay: Antitrypanosomal activity against Trypanosoma brucei rhodesiense STIB900 infected in NMRI mouse assessed as mean survival days at 5 mg/kg, ip administered for 4 days; format: functional; conditions: route intraperitoneal; how it was run: as §2

SMILES	Activity [1]	selectivity ratio [2]	MSD [3]	selectivity ratio [4]	selectivity ratio [5]	IC50 [6]	IC50 [7]	IC50 [8]	IC50 [9]	MSD [10]
COc1cc(/C(N)=N/O)cc(OC)c1OCc1ccc(/C(N)=N/O)cc1.Cl.Cl	inactive	5.11	14.5 days	1.67	< 1	56.8 µM	11.1 µM	161 µM	34.1 µM	–
N=C(N)c1ccc(COc2ccccc2)cc1	–	< 47	–	–	45	167 µM	> 3.56 µM	3.71 µM	–	–
Cl.Cl.Cl.N/C(=N\O)c1cccc(COc2ccc(/C(N)=N/O)cc2Cl)c1	–	< 1	>39 days	< 1	< 1	2.26 µM	> 11.2 µM	49.2 µM	> 100 µM	–
Cl.Cl.N/C(=N\O)c1ccc(COc2ccc(/C(N)=N/O)cc2I)cc1	inactive	3	29.75 days	< 1	< 1	18.1 µM	5.29 µM	25.8 µM	> 100 µM	–
N=C(N)c1cc(I)c(OCc2cccc([N+](=O)[O-])c2)c(I)c1	–	26	–	< 1	3	7.72 µM	0.296 µM	2.66 µM	34.3 µM	–
CO/N=C(\N)c1cccc(COc2c(I)cc(/C(N)=N/OC)cc2OC)c1.Cl.Cl	–	73	40.25 days	< 1	1	81.4 µM	1.12 µM	75.1 µM	> 100 µM	–
CC(C)NC(=N)c1ccc(COc2ccc(C(=N)NC(C)C)cc2)cc1	–	> 7370	–	> 5	> 107	> 144 µM	0.02 µM	1.35 µM	26.6 µM	–
N=C(N)c1ccc(COc2cccc([N+](=O)[O-])c2)cc1	–	< 18	–	–	27	57.8 µM	> 3.25 µM	2.12 µM	–	–
Cl.Cl.N/C(=N\O)c1cccc(COc2ccc(/C(N)=N/O)cc2Br)c1	inactive	< 1	12.75 days	< 1	< 1	4.39 µM	5.8 µM	14.7 µM	> 100 µM	–
CO/N=C(\N)c1cccc(COc2c(Br)cc(/C(N)=N/OC)cc2OC)c1.Cl.Cl	–	21	>52.25 days	< 1	< 1	70.5 µM	3.35 µM	81.5 µM	> 100 µM	–
CO/N=C(\N)c1ccc(COc2ccc(/C(N)=N/OC)cc2Br)cc1.Cl.Cl	–	< 10	>32.5 days	< 1	5	101 µM	> 10.2 µM	18.8 µM	> 100 µM	–
Cl.Cl.N/C(=N\O)c1cccc(COc2ccc(/C(N)=N/O)cc2I)c1	inactive	< 1	20 days	< 1	< 1	4.73 µM	7.31 µM	50.2 µM	> 50 µM	–
N=C(N)c1cccc(COc2cccc([N+](=O)[O-])c2)c1	–	< 34	–	–	14	104 µM	> 3.07 µM	7.28 µM	–	–
C[C@@H]1CC[C@H]2[C@@H](C)C(=O)O[C@@H]3O[C@@]4(C)CC[C@@H]1[C@]32OO4 [ARTEMISININ]	–	–	–	–	–	> 319 µM	0.0041 µM	–	–	–
CO/N=C(\N)c1ccc(COc2ccc(/C(N)=N/OC)cc2)cc1.Cl.Cl	inactive	–	13.25 days	2	–	> 224 µM	5.78 µM	> 224 µM	> 100 µM	–
Cl.Cl.N/C(=N\O)c1ccc(COc2ccc(/C(N)=N/O)cc2Br)cc1	inactive	< 1	28.75 days	< 1	< 1	6.6 µM	> 11.1 µM	24 µM	> 100 µM	–
N=C(N)c1cccc(COc2ccc(C(=N)N)cc2I)c1	–	477	–	5	1190	6.06 µM	0.013 µM	0.005 µM	1.27 µM	>31.25 days
